This is an account of results in ChEMBL document CHEMBL4342528, “Discovery of a First-in-Class Protein Arginine Methyltransferase 6 (PRMT6) Covalent Inhibitor” (J Med Chem, 2020).

The source made the active and inactive calls. The rule behind the calls is not given here. Bounds are passed on as bounds.

Experiment [1] addresses Histone-lysine N-methyltransferase SETDB1 (Homo sapiens) (UniProt Q15047). Nature of the experiment: Inhibition of SETDB1 (unknown origin) assessed as reduction in incorporation of [3H]-labeled methyl group into biotinylated substrate using [3H-SAM] at 10 uM incubated for 1 hr by scintillation proximity assay. In a few lines:
(§1)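 Panel of 33 methyltransferases (22 PKMTs, 3 DNMTs, 8 PRMTs), each tested at 10 and 50 μM compound. Activity was read as ³H-methyl transfer from ³H-SAM in a radiometric assay done as previously described.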

In experiment [2] the target is Histone-lysine N-methyltransferase 2A (Homo sapiens) (UniProt Q03164). The experiment in a line: Inhibition of MLL1 (unknown origin) assessed as reduction in incorporation of [3H]-labeled methyl group into biotinylated substrate using [3H-SAM] at 10 uM incubated for 1 hr by scintillation proximity assay. In a few lines: as §1
Experiment [3] deals with N-lysine methyltransferase SMYD2 (Homo sapiens) (UniProt Q9NRG4). The experiment in a line: Inhibition of SMYD2 (unknown origin) assessed as reduction in incorporation of [3H]-labeled methyl group into biotinylated substrate using [3H-SAM] at 10 uM incubated for 1 hr by scintillation proximity assay. In a few lines: as §1
Sequence of N-lysine methyltransferase SMYD2 (Homo sapiens) (Q9NRG4 whole entry): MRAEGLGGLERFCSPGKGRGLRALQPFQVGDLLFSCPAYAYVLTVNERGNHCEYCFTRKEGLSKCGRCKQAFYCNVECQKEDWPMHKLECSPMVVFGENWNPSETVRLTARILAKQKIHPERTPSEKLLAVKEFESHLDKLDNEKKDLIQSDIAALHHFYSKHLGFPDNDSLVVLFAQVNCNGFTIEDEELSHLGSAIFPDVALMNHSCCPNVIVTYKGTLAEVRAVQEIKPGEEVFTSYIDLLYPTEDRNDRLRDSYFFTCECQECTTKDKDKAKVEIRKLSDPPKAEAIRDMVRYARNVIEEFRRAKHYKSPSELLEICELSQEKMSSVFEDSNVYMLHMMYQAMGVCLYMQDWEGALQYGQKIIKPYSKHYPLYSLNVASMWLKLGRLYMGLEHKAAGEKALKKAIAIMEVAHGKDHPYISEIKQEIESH
Experiment [4] has as its target Protein arginine N-methyltransferase 3 (Homo sapiens, UniProt O60678). The experiment in a line: Inhibition of PRMT3 (unknown origin) expressed in HEK293T cells were co-transfected with GFP-tagged histone H4 peptide assessed as reduction in H4R3 arginine asymmetric dimethylation at 0.2 to 20 uM incubated for 20 hrs. The experiment is classed as cell-based.
The target in experiment [5] is DNMT3B-DNMT3L complex (Homo sapiens) (UniProt Q9UBC3+Q9UJW3). Nature of the experiment: Inhibition of DNMT3B/3L (unknown origin) at 10 uM using un-biotinylated Poly(2'-deoxyinosinic-2'-deoxycytidylic acid) substrate using [3H-SAM] incubated for 1 hr by scintillation proximity assay. The class given is protein-complex assay. In a few lines:
as §1

Experiment [6] deals with T1, Protein arginine N-methyltransferase 6 (Homo sapiens, UniProt Q96LA8). Nature of the experiment: Inhibition of human PRMT6 pre-incubated for 1 to 30 mins using [3H]SAM as donor and [3H]methylated biotin-labeled peptide as substrate by scintillation proximity assay.
The target in experiment [7] is T1, Protein arginine N-methyltransferase 6. Nature of the experiment: Time dependent inhibition of human PRMT6 pre-incubated for 1 to 30 mins using [3H]SAM as donor and [3H]methylated biotin-labeled peptide as substrate by scintillation proximity assay. The note with it: TDE = time-dependent effect.
Target sequence in this assay (Q96LA8 whole entry, looked up): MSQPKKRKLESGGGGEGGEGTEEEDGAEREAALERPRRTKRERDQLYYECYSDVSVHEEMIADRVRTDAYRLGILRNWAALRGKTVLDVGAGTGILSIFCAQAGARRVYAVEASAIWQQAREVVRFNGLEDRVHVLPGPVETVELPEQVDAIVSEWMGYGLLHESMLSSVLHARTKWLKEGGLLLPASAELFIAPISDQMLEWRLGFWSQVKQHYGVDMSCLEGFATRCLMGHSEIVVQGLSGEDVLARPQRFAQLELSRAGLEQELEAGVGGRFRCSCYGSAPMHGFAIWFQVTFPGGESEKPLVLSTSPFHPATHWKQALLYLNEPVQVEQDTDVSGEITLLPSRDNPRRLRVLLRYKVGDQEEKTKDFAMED
The target in experiment [8] is Protein arginine N-methyltransferase 1 (Homo sapiens, UniProt Q99873). Nature of the experiment: Inhibition of human PRMT1 using [3H]SAM as donor and [3H]methylated biotin-labeled peptide as substrate by scintillation proximity assay.
Experiment [9] addresses T1, Protein arginine N-methyltransferase 6. The experiment in a line: Inhibition of Flag-tagged PRMT6 (unknown origin) expressed in HEK293 cells incubated for 20 hrs assessed as reduction in H3R2me2a levels. The class given is cell-based.
The species entered for experiment [10] is Homo sapiens. The experiment in a line: Selectivity index, ratio of IC50 for human PRMT3 to IC50 for human PRMT6.
For experiment [11], the target named is Protein arginine N-methyltransferase 8 (Homo sapiens, UniProt Q9NR22). The experiment in a line: Covalent binding affinity to human PRMT8 assessed as covalent adduct. formation at 300 uM pre-incubated for 1 hr by mass spectrometry. In a few lines:
(§2)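 PRMT protein at 15 μM was incubated 1 h at room temperature with a 20-fold molar excess of inhibitor (300 μM). The reaction was quenched with 0.1% aqueous TFA, separated by HPLC (5–95% acetonitrile in water) and analysed by ESI time-of-flight LC/MS for protein–ligand adduct mass.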

The target of experiment [12] is T2, Histone-arginine methyltransferase CARM1 (Homo sapiens) (UniProt Q86X55).
T2 sequence (whole entry): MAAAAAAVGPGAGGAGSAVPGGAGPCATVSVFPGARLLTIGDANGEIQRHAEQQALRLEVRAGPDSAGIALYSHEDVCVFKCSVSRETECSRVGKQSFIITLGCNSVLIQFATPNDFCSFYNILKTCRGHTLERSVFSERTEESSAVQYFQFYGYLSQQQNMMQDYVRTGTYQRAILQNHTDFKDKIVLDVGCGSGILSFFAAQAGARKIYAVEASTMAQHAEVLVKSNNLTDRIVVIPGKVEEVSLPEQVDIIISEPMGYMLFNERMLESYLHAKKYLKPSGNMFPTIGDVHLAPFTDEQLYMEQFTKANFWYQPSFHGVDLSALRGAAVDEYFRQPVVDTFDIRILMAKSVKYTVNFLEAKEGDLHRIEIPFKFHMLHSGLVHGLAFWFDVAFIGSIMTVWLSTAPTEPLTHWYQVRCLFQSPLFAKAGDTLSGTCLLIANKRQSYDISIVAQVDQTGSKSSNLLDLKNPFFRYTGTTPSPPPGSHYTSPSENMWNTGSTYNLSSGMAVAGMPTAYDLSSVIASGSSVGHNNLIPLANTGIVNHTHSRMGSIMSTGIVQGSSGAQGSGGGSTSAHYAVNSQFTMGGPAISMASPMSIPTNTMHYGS
The experiment in a line: Inhibition of PRMT4 in human MCF7 cells assessed as reduction in BAF155 asymmetric dimethylation at 0.2 to 20 uM incubated for 2 days. The experiment is classed as cell-based.

For experiment [13], the target named is T1, Protein arginine N-methyltransferase 6. Nature of the experiment: Covalent binding affinity to human PRMT6 assessed as covalent adduct. formation at 300 uM pre-incubated for 1 hr by mass spectrometry. In a few lines:
as §2
Target sequence in this assay (Q96LA8 whole entry, looked up): as the sequence (Q96LA8 whole entry, looked up) above

Experiment [14] deals with Protein arginine N-methyltransferase 7 (Homo sapiens) (UniProt Q9NVM4). Nature of the experiment: Inhibition of PRMT7 (unknown origin) assessed as reduction in incorporation of [3H]-labeled methyl group into biotinylated substrate using [3H-SAM] at 10 uM incubated for 1 hr by scintillation proximity assay. In a few lines: as §1
Experiment [15] addresses Histone-lysine N-methyltransferase KMT5B (Homo sapiens) (UniProt Q4FZB7). The experiment in a line: Inhibition of SUV420H1 (unknown origin) assessed as reduction in incorporation of [3H]-labeled methyl group into biotinylated substrate using [3H-SAM] at 10 uM incubated for 1 hr by scintillation proximity assay.
The target in experiment [16] is Histone-lysine N-methyltransferase SUV39H1 (Homo sapiens) (UniProt O43463). Nature of the experiment: Inhibition of SUV39H1 (unknown origin) assessed as reduction in incorporation of [3H]-labeled methyl group into biotinylated substrate using [3H-SAM] at 50 uM incubated for 1 hr by scintillation proximity assay relative to control. In a few lines:
as §1

Experiment [17] shares this target. Nature of the experiment: Inhibition of SUV39H1 (unknown origin) assessed as reduction in incorporation of [3H]-labeled methyl group into biotinylated substrate using [3H-SAM] at 10 uM incubated for 1 hr by scintillation proximity assay. In a few lines:
as §1

The species entered for experiment [18] is Homo sapiens. The experiment in a line: Inhibition of DNMT3A/3L (unknown origin) at 50 uM using un-biotinylated Poly(2'-deoxyinosinic-2'-deoxycytidylic acid) substrate using [3H-SAM] at 50 uM incubated for 1 hr by scintillation proximity assay relative to control. In a few lines: as §1
In experiment [19] the target is DNA (cytosine-5)-methyltransferase 1 (Homo sapiens) (UniProt P26358). Nature of the experiment: Inhibition of DNMT1 (unknown origin) at 10 uM using double-stranded DNA substrate using [3H-SAM] incubated for 1 hr by scintillation proximity assay. In a few lines:
as §1

The target in experiment [20] is Histone-lysine N-methyltransferase, H3 lysine-36 specific (Homo sapiens) (UniProt Q96L73). The experiment in a line: Inhibition of NSD1 (unknown origin) at 10 uM using [3H-SAM] and nucleosome as substrate incubated for 1 hr by scintillation proximity assay. In a few lines:
as §1

Experiment [21] is filed under the species Homo sapiens. Nature of the experiment: Selectivity index, ratio of IC50 for human PRMT1 to IC50 for human PRMT6.

Sequence of Histone-lysine N-methyltransferase SUV39H1 (Homo sapiens) (O43463 whole entry): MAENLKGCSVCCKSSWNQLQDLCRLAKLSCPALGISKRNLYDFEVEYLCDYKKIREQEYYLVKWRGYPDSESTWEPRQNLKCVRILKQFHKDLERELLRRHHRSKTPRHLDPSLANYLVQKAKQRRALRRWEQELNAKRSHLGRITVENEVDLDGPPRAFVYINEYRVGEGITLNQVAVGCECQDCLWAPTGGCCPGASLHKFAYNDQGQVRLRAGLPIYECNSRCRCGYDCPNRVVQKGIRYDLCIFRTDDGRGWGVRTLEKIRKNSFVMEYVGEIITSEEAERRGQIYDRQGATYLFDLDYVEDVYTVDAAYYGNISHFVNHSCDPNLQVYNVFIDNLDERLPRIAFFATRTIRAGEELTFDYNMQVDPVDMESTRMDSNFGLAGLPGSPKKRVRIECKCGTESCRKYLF
Sequence of Histone-lysine N-methyltransferase KMT5B (Homo sapiens) (Q4FZB7 whole entry, looked up): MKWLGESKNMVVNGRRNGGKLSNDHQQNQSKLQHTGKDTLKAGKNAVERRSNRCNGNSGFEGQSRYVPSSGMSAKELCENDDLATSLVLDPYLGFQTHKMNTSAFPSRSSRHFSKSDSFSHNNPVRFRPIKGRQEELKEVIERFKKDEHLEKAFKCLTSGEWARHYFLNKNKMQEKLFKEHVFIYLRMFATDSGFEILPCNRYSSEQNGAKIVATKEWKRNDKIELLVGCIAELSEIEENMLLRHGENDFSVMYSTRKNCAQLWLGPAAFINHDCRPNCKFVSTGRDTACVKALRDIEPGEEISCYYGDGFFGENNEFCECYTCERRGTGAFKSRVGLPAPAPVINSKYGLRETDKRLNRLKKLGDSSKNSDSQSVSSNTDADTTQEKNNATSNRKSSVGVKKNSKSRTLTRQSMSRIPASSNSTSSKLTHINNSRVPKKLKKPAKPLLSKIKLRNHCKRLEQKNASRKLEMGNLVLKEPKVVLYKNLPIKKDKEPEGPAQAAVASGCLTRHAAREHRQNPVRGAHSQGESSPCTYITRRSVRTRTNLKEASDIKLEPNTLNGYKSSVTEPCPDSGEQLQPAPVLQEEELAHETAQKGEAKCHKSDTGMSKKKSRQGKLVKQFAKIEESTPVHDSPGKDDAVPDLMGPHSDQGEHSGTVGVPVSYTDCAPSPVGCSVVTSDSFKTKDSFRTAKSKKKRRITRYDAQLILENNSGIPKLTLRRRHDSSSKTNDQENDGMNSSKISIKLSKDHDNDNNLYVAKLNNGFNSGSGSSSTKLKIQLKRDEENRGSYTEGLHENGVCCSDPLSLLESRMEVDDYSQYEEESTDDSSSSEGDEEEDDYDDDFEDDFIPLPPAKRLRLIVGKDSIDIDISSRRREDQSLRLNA
Sequence of Histone-lysine N-methyltransferase, H3 lysine-36 specific (Homo sapiens) (Q96L73 whole entry): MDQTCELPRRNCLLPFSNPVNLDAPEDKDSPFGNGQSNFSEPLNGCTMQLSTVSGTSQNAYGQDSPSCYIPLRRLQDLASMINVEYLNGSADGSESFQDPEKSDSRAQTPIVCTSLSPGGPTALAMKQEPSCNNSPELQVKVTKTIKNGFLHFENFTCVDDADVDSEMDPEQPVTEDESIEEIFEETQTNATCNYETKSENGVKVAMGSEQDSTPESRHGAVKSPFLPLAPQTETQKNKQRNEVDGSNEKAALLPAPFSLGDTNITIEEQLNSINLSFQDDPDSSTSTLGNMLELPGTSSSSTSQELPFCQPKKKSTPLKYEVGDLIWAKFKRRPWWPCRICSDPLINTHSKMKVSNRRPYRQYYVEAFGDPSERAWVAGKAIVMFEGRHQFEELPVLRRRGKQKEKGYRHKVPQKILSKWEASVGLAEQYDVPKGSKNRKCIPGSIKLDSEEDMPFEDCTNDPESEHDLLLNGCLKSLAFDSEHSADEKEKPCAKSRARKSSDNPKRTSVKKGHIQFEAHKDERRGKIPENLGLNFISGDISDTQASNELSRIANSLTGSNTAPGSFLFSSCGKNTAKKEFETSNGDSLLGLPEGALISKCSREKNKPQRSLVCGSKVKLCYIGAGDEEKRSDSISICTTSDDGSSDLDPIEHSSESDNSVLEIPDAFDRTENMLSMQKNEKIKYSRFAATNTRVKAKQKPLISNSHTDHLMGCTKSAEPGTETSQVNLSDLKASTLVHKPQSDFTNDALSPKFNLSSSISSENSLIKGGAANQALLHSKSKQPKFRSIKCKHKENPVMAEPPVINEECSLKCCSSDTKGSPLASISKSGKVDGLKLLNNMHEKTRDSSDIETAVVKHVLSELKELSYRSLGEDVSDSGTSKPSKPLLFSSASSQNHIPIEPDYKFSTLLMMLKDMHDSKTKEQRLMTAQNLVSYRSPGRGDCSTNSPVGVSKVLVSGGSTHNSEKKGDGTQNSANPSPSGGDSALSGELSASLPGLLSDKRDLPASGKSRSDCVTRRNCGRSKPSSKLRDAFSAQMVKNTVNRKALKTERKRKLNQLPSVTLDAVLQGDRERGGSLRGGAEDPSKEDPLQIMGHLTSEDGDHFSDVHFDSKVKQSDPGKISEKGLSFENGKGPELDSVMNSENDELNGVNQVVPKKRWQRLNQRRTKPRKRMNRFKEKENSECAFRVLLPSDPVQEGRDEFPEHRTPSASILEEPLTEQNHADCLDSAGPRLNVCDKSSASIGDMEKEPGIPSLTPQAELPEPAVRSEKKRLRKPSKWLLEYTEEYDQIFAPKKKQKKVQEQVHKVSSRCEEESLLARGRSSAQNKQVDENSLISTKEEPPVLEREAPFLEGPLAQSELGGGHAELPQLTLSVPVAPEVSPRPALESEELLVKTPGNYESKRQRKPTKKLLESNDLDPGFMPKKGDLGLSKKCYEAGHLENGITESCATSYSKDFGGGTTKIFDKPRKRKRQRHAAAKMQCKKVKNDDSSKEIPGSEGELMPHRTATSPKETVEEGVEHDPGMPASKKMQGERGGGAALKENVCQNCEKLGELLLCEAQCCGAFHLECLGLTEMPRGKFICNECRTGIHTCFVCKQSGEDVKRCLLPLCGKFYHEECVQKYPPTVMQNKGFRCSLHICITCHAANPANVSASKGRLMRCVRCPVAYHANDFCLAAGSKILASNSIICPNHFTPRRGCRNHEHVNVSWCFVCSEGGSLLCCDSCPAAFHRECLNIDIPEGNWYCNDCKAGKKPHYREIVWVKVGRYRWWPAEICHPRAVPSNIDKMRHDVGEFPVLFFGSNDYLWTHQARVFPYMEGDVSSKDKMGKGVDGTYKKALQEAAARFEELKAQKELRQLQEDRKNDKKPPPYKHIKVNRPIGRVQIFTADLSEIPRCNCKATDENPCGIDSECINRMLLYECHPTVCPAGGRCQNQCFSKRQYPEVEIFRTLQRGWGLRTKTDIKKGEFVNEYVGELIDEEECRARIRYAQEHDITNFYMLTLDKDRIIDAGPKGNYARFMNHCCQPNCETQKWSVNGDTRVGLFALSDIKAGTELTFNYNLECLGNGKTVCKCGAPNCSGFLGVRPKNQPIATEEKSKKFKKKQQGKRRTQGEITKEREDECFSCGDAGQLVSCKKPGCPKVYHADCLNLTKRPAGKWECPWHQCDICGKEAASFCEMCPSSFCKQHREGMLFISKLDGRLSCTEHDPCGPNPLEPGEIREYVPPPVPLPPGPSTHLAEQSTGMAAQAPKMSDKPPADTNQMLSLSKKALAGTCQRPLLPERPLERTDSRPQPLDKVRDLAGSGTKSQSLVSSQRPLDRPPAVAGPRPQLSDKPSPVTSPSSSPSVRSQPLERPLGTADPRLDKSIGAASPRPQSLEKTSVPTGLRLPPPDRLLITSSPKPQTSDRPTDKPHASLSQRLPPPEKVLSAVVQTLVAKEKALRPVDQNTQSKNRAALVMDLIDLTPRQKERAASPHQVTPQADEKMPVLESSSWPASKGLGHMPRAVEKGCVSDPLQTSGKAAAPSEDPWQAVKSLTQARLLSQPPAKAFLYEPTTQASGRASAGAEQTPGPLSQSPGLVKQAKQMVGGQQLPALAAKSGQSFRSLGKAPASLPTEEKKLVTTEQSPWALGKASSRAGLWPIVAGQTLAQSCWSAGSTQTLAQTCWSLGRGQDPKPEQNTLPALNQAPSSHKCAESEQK

Take `C=CC(=O)Nc1cccc(-c2c[nH]cc2CN(C)CCN)c1`: the inhibition result in experiment [1], in [2], in experiment [3], in [4], in experiment [5] and in experiment [12] was “inactive” throughout. Also, the inhibition entry in [14], in [15], in experiment [17], in experiment [19] and in experiment [20] was “inactive” throughout. The Ki in experiment [6] came out at 16 nM. The Kinact in experiment [6] is 0.08 min⁻¹. Further, the inhibition result in experiment [7] is “Tde”; in experiment [9], “Dose-dependent effect”; in [16] it was over 50%; in the experiment listed under Homo sapiens [18], over 50%. For the same compound, the values for the IC50 in experiment [8] and in experiment [9] were 100 nM and 1300 nM, respectively. For the same compound, the Ratio IC50 in the experiment filed under Homo sapiens [10] is 167; in the experiment listed under Homo sapiens [21], 6. Also, the outcome in experiment [11] was inactive. In experiment [13], the result was Active.
